The sample as a whole holds a higher share of hits than the screen did.
UPR CHOP act: apoptotic UPR (CHOP) activation. 0.34% of 330,000 active. CHO-CHOP luciferase reporter, luminescence; percent of tunicamycin response over DMSO baseline. AID 449763. activation, % at 10 µM;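 active means at 10 µM dose, activation of 40% or more, normalized to positive control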;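 further: 100% = tunicamycin at 10 µg/mL and 0% = DMSO alone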
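Test system: CHO-CHOP cells, stable luciferase reporter of PERK-eIF2a-CHOP signalling | Quantity: 500 CHO-CHOP cells per well | Buffer or medium: F12 plus 10% serum | Compound dosing: 10 µM single point, 0.5% DMSO | Schedule: 6 h compound treatment, 37 °C | Signal: Luciferase luminescence | Control set: Tunicamycin high control, DMSO low control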
CHOP inh: inhibitors of CHOP induction in ER stress response | CHO-K1 CHOP-promoter luciferase, tunicamycin-induced, 15-18 h | inhibition, % at 10 µM | 3.8% of 220,000 active | AID 2732;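 active means compounds that reduced the stress-induced luciferase reporter signal by more than about 70% of percent inhibition, limit read from the data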;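 further: 0% = tunicamycin plus vehicle and 100% = wells without tunicamycin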
A1 inh: inhibitors of the anti-apoptotic protein A1, read as caspase activation; caspase activation, % (concentration not given with the values); 0.066% of 330,000 active; MEF A1-2A-BIM cells, Caspase-Glo 3/7 luminescence, 3 h; percent of clofoctol response, vehicle zero; AID 2462;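 active means over half of replicate activation scores above 10%, or exactly half above 10 with the replicate mean above 10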
UPR XBP1 act: adaptive UPR (XBP1) activation; CHO-XBP1 luciferase reporter, IRE1-XBP1 UPR activation, luminescence; percent of tunicamycin response, DMSO as zero; activation, % at 20 µM; 0.33% of 330,000 active;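 active means versus positive control, 20 µM dose yields 30% or more activation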;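 further: 100% = tunicamycin at 10 µg/mL and 0% = DMSO only wells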
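Material – CHO cell line with stable XBP1 luciferase reporter · Buffer or medium – F12 plus 10% FBS · Compound – single point, 20 µM final compound, 1% DMSO · Schedule – 16-18 h cell attachment at 37 °C, then 6 h compound exposure · Signal – Steady-Glo luminescence read · Benchmarks – high control tunicamycin 10 µg/mL final, low control DMSO vehicle only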
* marks the source's active call; other numbers are inactive results; . = no result shown.

SMILES | UPR CHOP act | CHOP inh | A1 inh | UPR XBP1 act
CC(C)(C)n1nnnc1C(c1ccc(F)cc1)N(Cc1ccc(F)cc1)Cc1ccco1 (stereo not drawn) | 12 | 49 | 0 | 3
CCOC(=O)c1cc2sccc2n1CC(=O)N1CCc2ccccc21 | -2 | 74* | 0 | -4
COC(=O)c1c(C)[nH]c(C(=O)/C=C/c2ccccc2)c1C | 4 | 76* | 0 | -2
CCOC(=O)c1ccc(NC(=O)c2nc[nH]c2C(=O)N[C@H](C)c2ccccc2)cc1 | 1 | 70* | -1 | 3
Cc1cc(C)cc(N(CC(=O)N2CCN(c3ccccc3)CC2)S(=O)(=O)c2c(C)noc2C)c1 | 2 | 76* | 0 | -2
Cc1ccc(-n2c(-c3ccccc3)n[nH]c2=S)c(C)c1 | 1 | . | 0 | -2
Clc1nnc(N/N=C/c2ccccc2)c2ccccc12 | 1 | 75* | -9 | 2
O=C(CCN1C(=O)/C(=C/C=C/c2ccccc2)SC1=S)Nc1ccccn1 | 9 | 85* | -1 | 9
Cc1ccccc1C(=O)NCC(=O)OCC(=O)NC(C)C1CC2CCC1C2 (stereo not drawn) | -2 | . | 0 | -5
O=c1[nH]c(C2CCCN(S(=O)(=O)c3ccc(F)cc3)C2)nc2c1nnn2Cc1ccccc1 (stereo not drawn) | 2 | 90* | -1 | 1
CC/C(=N/NC(=O)CNc1ccc(Cl)cc1C)c1ccccc1 | -1 | 70* | 0 | -1
COc1c2occc2c(OC)c2c(=O)cc(C(F)(F)C(F)(F)F)oc12 | -2 | 83* | 0 | 2
CC(=O)Nc1sc2c(c1C(c1cccc(Cl)c1)N1CCN(CCO)CC1)CCCC2 (stereo not drawn) | 1 | 38 | 1 | 0
CC(=O)Nc1ccc(Nc2cc(C)nc3c(-c4ccc(Cl)cc4)c(C)nn23)cc1 | 2 | 84* | 1 | 3
CN1CCN(C(=S)NC(=O)/C=C/c2cccc3ccccc23)CC1 | -1 | 20 | 0 | -3
CCOC(=O)c1c(C)nc(C)c(C(=O)OCC)c1-c1ccc(OC)cc1 | -1 | -13 | 0 | -3
NC(=O)c1cc(Br)cc2c3c([nH]c12)CCCC3 | -3 | 85* | 0 | 3
Clc1ccc(-c2nc(N3CCCCC3)nc3ccccc23)cc1 | -2 | 9 | 0 | -3
COc1ccc([N+](=O)[O-])cc1NC(=S)NC(C)=O | 0 | 13 | 0 | -4
C=CC[N+]1(CC=C)CCOCC1 | -1 | -10 | 8.6* | 1
CC(SC1=NCCS1)C(=O)Nc1nnc(-c2ccc(Cl)cc2)s1 (stereo not drawn) | 10 | 87* | -2 | -3
O=C(NC(NNc1ccc([N+](=O)[O-])cc1)(C(F)(F)F)C(F)(F)F)c1ccc(Cl)cc1 | -2 | 79* | 0 | 1
Cc1cc(Cl)c2oc(C(=O)NCC(C)(C)N3CCOCC3)c(C)c2c1 | 6 | . | 0 | 3
CN(C)CCN1C(=O)C2C3C=CC(C3)C2C1=O (stereo not drawn) | 1 | -6 | 1 | 0
Cc1ccc(N=Cc2c(O)c3ccccc3oc2=O)c(C)c1 | 21 | . | -9 | 7
SMILES | UPR CHOP act | CHOP inh | A1 inh | UPR XBP1 act
O=C(CCN1C(=O)C2C3C=CC(C4CC34)C2C1=O)Oc1ccc(Br)cc1 (stereo not drawn) | 0 | -3 | 1 | 0
O=C1CC(NCc2cccs2)C(=O)N1c1ccc(Cl)cc1 (stereo not drawn) | -2 | 2 | 0 | -5
C/C(=N\NC(=O)c1ccccc1NC(=O)c1ccc(Cl)cc1)c1ccncc1 | -9 | 72* | -8 | -6
Cc1cc(C)n(-c2nnc(C)n2/N=C/c2ccccc2OCc2ccccc2Cl)n1 | 1 | 29 | 0 | -2
Cc1ccc(N2CCN(C(=O)c3ccccc3Br)CC2)c(C)c1 | 0 | 87* | 1 | 0
COc1cccc(OCCCn2cc(/C=C3/C(=N)N4C=C(C)SC4=NC3=O)c3ccccc32)c1 | 2 | 13 | 0 | 1
CN(C)c1ccc(/C=N/N=C/c2ccccc2O)cc1 | -5 | 81* | -1 | -4
CCSc1nnc(NC(=O)C2CCN(S(=O)(=O)c3c(C)c(C)cc(C)c3C)CC2)s1 | 3 | 78* | -1 | -1
Cc1ccc(C)c(Cn2c(=O)n(CCC(=O)NCc3ccco3)c(=O)c3ccccc32)c1 | -4 | 83* | 0 | -4
COc1ccc2c(c1)OC[C@H]1[C@H]2N2C(=O)CN(C)C(=O)[C@@]2(C)[C@H]1c1ccccc1 | 0 | . | 1 | 2
CCCCC(=O)NC(c1ccc([N+](=O)[O-])cc1)c1c(O)ccc2ccccc12 (stereo not drawn) | 2 | 78* | 0 | -3
O=C(COC(=O)c1c(Cl)ccc(Cl)c1Cl)NC(=O)NCc1ccccc1 | 0 | 84* | 1 | -1
CC(C)(C)NS(=O)(=O)c1ccc(NC(=O)C(Sc2ccccc2)c2ccccc2)cc1 (stereo not drawn) | 0 | 75* | 0 | 2
CCOc1ccc(NC(=O)/C=C/c2ccccc2)c([N+](=O)[O-])c1 | 4 | 4 | 0 | 2
CC(=O)c1cccc(NC(=O)c2cc(-c3ccncc3)nc3ccccc23)c1 | 1 | . | 1 | -1
Cc1ccc(N2C(=O)C3CCCN3C2=S)cc1Cl (stereo not drawn) | 0 | . | 1 | 1
COc1cccc(-c2nc(Oc3cccc(C)c3C)c3ccccc3n2)c1O | 20 | 82* | 1 | 19
CCC(C)Nc1nc(-c2cccc(OC)c2O)nc2ccccc12 (stereo not drawn) | 1 | 69 | 0 | 3
CCn1cc(C(=O)N2CCc3ccccc3C2)c(=O)c2cc(S(=O)(=O)N3CCCCC3)ccc21 | 1 | 18 | 0 | -2
O=C(NCc1ccccc1)N1CCN(c2ccc(Cl)c(Cl)c2)CC1 | -1 | 76* | 0 | 3
CN(Cc1ccccc1)C(=O)c1nc2ccccn2c1CN1CCCC1c1nccs1 (stereo not drawn) | -2 | 18 | 0 | -2
C=CCn1c(=N)n(CC(=O)c2ccccc2)c2ccccc21 | 0 | . | 0 | -4
CC(=O)Oc1c(Sc2ccccc2[N+](=O)[O-])c(C)nn1C(C)(C)C | -1 | 75* | 0 | -2
CC1Cc2ccccc2N1CC(=O)NC(c1ccccc1)c1ccccc1 (stereo not drawn) | 0 | 87* | 1 | 0
Cc1cccc(Nc2nc(-c3ccc(F)c(C)c3)cs2)n1 | 7 | . | -2 | 4
CC(C)c1ccc(NC(=O)CSc2nc(=O)[nH]c3c2CCCC3)cc1 | 1 | . | 0 | 0
O=C(NC1=NCCS1)C1COc2ccccc2O1 (stereo not drawn) | -11 | 76* | -7 | -7
Cc1ccc(/C=C2\SC(=S)N(CC(=O)Nc3cccnc3)C2=O)cc1 | 0 | 86* | -3 | -1

Screening results deposited in PubChem BioAssay by several laboratories.
